Measured values from ChEMBL document CHEMBL2380281, “Synthesis of proline analogues as potent and selective cathepsin S inhibitors” (Bioorg Med Chem Lett, 2013).

How the values were obtained:
Cathepsin S = Cathepsin S (Homo sapiens, UniProt P25774); assay: Inhibition of human cathepsin-S
Cathepsin K = target: T1, Cathepsin K (Homo sapiens, UniProt P43235); assay: Inhibition of human cathepsin-K
T1 sequence (P43235 whole entry): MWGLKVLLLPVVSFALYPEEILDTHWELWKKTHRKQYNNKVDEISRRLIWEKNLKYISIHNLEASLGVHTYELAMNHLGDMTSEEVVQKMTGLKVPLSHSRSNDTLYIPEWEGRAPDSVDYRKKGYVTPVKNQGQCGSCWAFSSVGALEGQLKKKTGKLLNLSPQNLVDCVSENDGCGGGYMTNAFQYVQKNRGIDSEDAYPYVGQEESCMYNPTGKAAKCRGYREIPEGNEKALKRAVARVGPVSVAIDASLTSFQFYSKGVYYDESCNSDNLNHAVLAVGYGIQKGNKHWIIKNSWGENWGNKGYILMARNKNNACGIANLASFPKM
In short: (§1)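 Human cathepsin B and K activity measured with a SensoLyte 520 cathepsin activity assay kit; LHVS as pan-cathepsin positive control.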

Cathepsin B = Cathepsin B (Homo sapiens, UniProt P07858); assay: Inhibition of human cathepsin-B; in short: as §1

Chain of Cathepsin S (P25774 whole entry): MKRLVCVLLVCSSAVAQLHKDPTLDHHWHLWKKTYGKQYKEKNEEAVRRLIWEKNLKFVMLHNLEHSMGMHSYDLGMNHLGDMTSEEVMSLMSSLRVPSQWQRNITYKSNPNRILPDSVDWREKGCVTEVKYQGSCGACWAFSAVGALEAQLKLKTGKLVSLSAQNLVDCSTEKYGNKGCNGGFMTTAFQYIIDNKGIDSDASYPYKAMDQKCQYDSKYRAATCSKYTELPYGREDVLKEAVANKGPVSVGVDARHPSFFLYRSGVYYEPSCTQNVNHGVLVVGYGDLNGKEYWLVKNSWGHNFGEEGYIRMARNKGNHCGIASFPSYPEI

SMILES	IC50 (Cathepsin S) [nM]	IC50 (Cathepsin K) [µM]	IC50 (Cathepsin B) [µM]
CCC(NC(=O)[C@@H]1C[C@@H](S(=O)(=O)c2ccccc2)CN1)C(=O)c1nc2ccccc2o1 (stereo partly drawn)	156	–	–
CCC(NC(=O)[C@@H]1C[C@@H](S(=O)(=O)c2ccccc2)CN1C(=O)c1ccc(-c2ccccc2)cc1)C(=O)c1nc2ccccc2o1 (stereo partly drawn)	4.1	> 10	> 10
CC(=O)N1C[C@H](S(=O)(=O)c2ccccc2)C[C@H]1C(=O)NC(C(=O)c1nc2ccccc2o1)C(C)C (stereo partly drawn)	24.6	–	–
CCC(NC(=O)[C@@H]1C[C@@H](S(=O)(=O)CC)CN1C(C)=O)C(=O)c1nc2ccccc2o1 (stereo partly drawn)	> 100	–	–
O=C(CNC(=O)[C@@H]1C[C@@H](S(=O)(=O)c2ccccc2)CN1C(=O)C1CCCCC1)c1nc2ccccc2o1	36.6	–	–
CCC(=O)N1C[C@H](S(=O)(=O)c2ccccc2)C[C@H]1C(=O)NC(CC)C(=O)c1nc2ccccc2o1 (stereo partly drawn)	3.1	–	–
CCC(NC(=O)[C@@H]1C[C@@H]([S@](=O)c2ccccc2)CN1C(C)=O)C(=O)c1nc2ccccc2o1 (stereo partly drawn)	83.7	–	–
CCC(NC(=O)[C@@H]1C[C@@H](S(=O)(=O)c2ccccc2)CN1C(=O)C(C)C)C(=O)c1nc2ccccc2o1 (stereo partly drawn)	2.4	–	–
CCC(NC(=O)[C@@H]1C[C@@H](S(=O)(=O)c2ccccc2)CN1C(=O)C1CCCCC1)C(=O)c1nc2ccccc2o1 (stereo partly drawn)	3.3	> 10	> 10
CCC(NC(=O)[C@@H]1C[C@@H](S(=O)(=O)c2ccccc2)CN1S(C)(=O)=O)C(=O)c1nc2ccccc2o1 (stereo partly drawn)	3.5	–	–
CCC(NC(=O)[C@@H]1C[C@@H](S(=O)(=O)c2ccccc2)CN1C(=O)c1ccccc1)C(=O)c1nc2ccccc2o1 (stereo partly drawn)	3	> 10	> 10
CC(C)C[C@@H](NC(=O)N1CCOCC1)C(=O)N[C@@H](/C=C/S(=O)(=O)c1ccccc1)CCc1ccccc1	1.9	0.004	0.003
CCC(NC(=O)[C@@H]1C[C@@H](S(=O)(=O)c2ccccc2)CN1C(=O)c1ccncc1)C(=O)c1nc2ccccc2o1 (stereo partly drawn)	3.3	–	–
CCC(NC(=O)[C@@H]1C[C@@H](S(=O)(=O)c2ccccc2)CN1C(=O)c1cccnc1)C(=O)c1nc2ccccc2o1 (stereo partly drawn)	3.5	–	–
CCC(NC(=O)[C@@H]1C[C@@H](S(=O)(=O)c2ccccc2Cl)CN1C(C)=O)C(=O)c1nc2ccccc2o1 (stereo partly drawn)	2.3	–	–
